Results taken from ChEMBL document CHEMBL1124808, “The synthesis and antiallergy activity of 1-(aryloxy)-4-(4-arylpiperazinyl)-2-butanol derivatives” (1990).

Columns and labels:
[1] = system: Rattus norvegicus; assay: Percent change in volume of foot edema of test compound to that of positive control was determined at a dose of 31.6 mg/kg in rat; -41/-61; format: functional
[2] = system: Rattus norvegicus; assay: Percent change in volume of foot edema of test compound to that of positive control was determined at a dose of 31.6 mg/kg in rat; -26/-74; format: functional
[3] = system: Rattus norvegicus; assay: Percent change in volume of foot edema of test compound to that of positive control was determined at a dose of 10 mg/kg in rat; -46/-83; format: functional
[4] = system: Rattus norvegicus; assay: Percent change in volume of foot edema of test compound to that of positive control was determined at a dose of 31.6 mg/kg in rat; -90/-83; format: functional
[5] = system: Rattus norvegicus; assay: Percent change in volume of foot edema of test compound to that of positive control was determined at a dose of 3.16 mg/kg in rat; -32/-78; format: functional
[6] = system: Rattus norvegicus; assay: Percent change in volume of foot edema of test compound to that of positive control was determined at a dose of 10 mg/kg in rat; -15/-73; format: functional
[7] = system: Rattus norvegicus; assay: Percent change in volume of foot edema of test compound to that of positive control was determined at a dose of 31.6 mg/kg in rat; -64/-73; format: functional
[8] = system: Rattus norvegicus; assay: Percent change in volume of foot edema of test compound to that of positive control was determined at a dose of 31.6 mg/kg in rat; -25/-93
[9] = system: Rattus norvegicus; assay: Percent change in volume of foot edema of test compound to that of positive control was determined at a dose of 31.6 mg/kg in rat; -57/-83; format: functional
[10] = system: Rattus norvegicus; assay: Percent change in volume of foot edema of test compound to that of positive control was determined at a dose of 10 mg/kg in rat; -39/-72; format: functional
[11] = system: Rattus norvegicus; assay: Percent change in volume of foot edema of test compound to that of positive control was determined at a dose of 10 mg/kg in rat; -41/-59; format: functional
[12] = system: Rattus norvegicus; assay: Percent change in volume of foot edema of test compound to that of positive control was determined at a dose of 31.6 mg/kg in rat; -77/-67; format: functional
[13] = system: Rattus norvegicus; assay: Percent change in volume of foot edema of test compound to that of positive control was determined at a dose of 31.6 mg/kg in rat; -42/-81; format: functional
[14] = system: Rattus norvegicus; assay: Percent change in volume of foot edema of test compound to that of positive control was determined at a dose of 31.6 mg/kg in rat; -87/-67; format: functional
[15] = system: Rattus norvegicus; assay: Percent change in volume of foot edema of test compound to that of positive control was determined at a dose of 10 mg/kg in rat; -73/-59; format: functional
[16] = system: Rattus norvegicus; assay: Percent change in volume of foot edema of test compound to that of positive control was determined at a dose of 3.16 mg/kg in rat; -8/-67; format: functional
[17] = organism: Cavia porcellus; assay: Dose that protects 50% of guinea pig from collapse was determined in guinea pig anaphylaxis assay; format: functional; details: read-out: PD50
Summary of the method: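 Guinea pigs dosed by gavage (10 mL/kg) with compound in 0.5% Tween 80/water; reference theophylline 100 mg/kg po. At 1–24 h, exposed in chamber to aerosolized 1% (w/v) egg albumin at 10 L air/min for up to 5 min; protected if no collapse within 5 min. PD50 by Litchfield and Wilcoxon.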

[18] = system: Rattus norvegicus; assay: Percent change in volume of foot edema of test compound to that of positive control was determined at a dose of 10 mg/kg in rat; -54/-72; format: functional
[19] = system: Rattus norvegicus; assay: Percent change in volume of foot edema of test compound to that of positive control was determined at a dose of 31.6 mg/kg in rat; -60/-74; format: functional
[20] = system: Rattus norvegicus; assay: Oral Antiallergic activity in the passive foot anaphylaxis (PFA) assay of various amines at the dose of 3.16 mg/kg; -4/-78; format: functional
[21] = system: Rattus norvegicus; assay: Percent change in volume of foot edema of test compound to that of positive control was determined at a dose of 10 mg/kg in rat; -36/-88; format: functional
[22] = system: Rattus norvegicus; assay: Percent change in volume of foot edema of test compound to that of positive control was determined at a dose of 31.6 mg/kg in rat; -79/-81; format: functional
[23] = system: Rattus norvegicus; assay: Percent change in volume of foot edema of test compound to that of positive control was determined at a dose of 10 mg/kg in rat; -40/-81; format: functional
[24] = system: Rattus norvegicus; assay: Percent change in volume of foot edema of test compound to that of positive control was determined at a dose of 31.6 mg/kg in rat; -56/-65; format: functional
[25] = system: Rattus norvegicus; assay: Percent change in volume of foot edema of test compound to that of positive control was determined at a dose of 10 mg/kg in rat; -49/-81; format: functional
[26] = system: Rattus norvegicus; assay: Percent change in volume of foot edema of test compound to that of positive control was determined at a dose of 3.16 mg/kg in rat; -20/-78; format: functional
[27] = system: Rattus norvegicus; assay: Percent change in volume of foot edema of test compound to that of positive control was determined at a dose of 31.6 mg/kg in rat; -27/-65; format: functional
[28] = system: Rattus norvegicus; assay: Percent change in volume of foot edema of test compound to that of positive control was determined at a dose of 10 mg/kg in rat; -38/-88; format: functional
[29] = system: Rattus norvegicus; assay: Percent change in volume of foot edema of test compound to that of positive control was determined at a dose of 31.6 mg/kg in rat; -87/-83; format: functional
[30] = system: Rattus norvegicus; assay: Percent change in volume of foot edema of test compound to that of positive control was determined at a dose of 10 mg/kg in rat; -43/-77; format: functional
[31] = system: Rattus norvegicus; assay: Percent change in volume of foot edema of test compound to that of positive control was determined at a dose of 31.6 mg/kg in rat; -65/-78; format: functional

## CN(CCC(O)COc1ccccc1)CCN(C)c1ccccc1.O=C(O)C(=O)O (configuration not stated)
[1]
  PFA: -41

## COc1cc(N2CCN(CCC(O)COc3ccccc3)CC2)cc(OC)c1OC.O=C(O)C(=O)O (configuration not stated)
[2]
  PFA: -26

## Cl.NC(=O)c1ccc(OCC(O)CCN2CCN(c3ccccc3)CC2)cc1 (configuration not stated)
[3]
  PFA: -46
[4]
  PFA: -90
[5]
  PFA: -32

## Cl.Cl.N#Cc1ccc(OCC(O)CCN2CCN(c3ccccc3)CC2)cc1 (configuration not stated)
[6]
  PFA: -15
[7]
  PFA: -64

## CC(=O)c1ccc(OCC(O)CCN2CCN(c3ccccc3)CC2)cc1.Cl.Cl (configuration not stated)
[8]
  PFA: -25

## CC(C)(C)c1ccc(OCC(O)CCN2CCN(c3ccccc3)CC2)cc1.Cl (configuration not stated)
[9]
  PFA: -57
[10]
  PFA: -39

## Cc1ccc(N2CCN(CCC(O)COc3ccc(F)cc3)CC2)cc1.Cl.Cl (configuration not stated)
[11]
  PFA: -41
[12]
  PFA: -77

## O=C(O)/C=C\C(=O)O.c1ccc(OCCCCN2CCN(c3ccccc3)CC2)cc1
[13]
  PFA: -42

## Cl.OC(CCN1CCN(c2ccc(Cl)cc2)CC1)COc1ccc(F)cc1 (configuration not stated)
[14]
  PFA: -87
[15]
  PFA: -73
[16]
  PFA: -8
[17]
  ED50: 7.85 mg/kg

## Cc1ccc(N2CCN(CCC(O)COc3ccc(Cl)cc3)CC2)cc1.Cl (configuration not stated)
[18]
  PFA: -54
[19]
  PFA: -60
[20]
  PFA: -4

## Cc1cc(OCC(O)CCN2CCN(c3ccccn3)CC2)ccc1Cl.Cl.Cl (configuration not stated)
[21]
  PFA: -36
[22]
  PFA: -79

## COc1ccc(N2CCN(CCC(O)COc3ccc(Cl)cc3)CC2)cc1.Cl.Cl (configuration not stated)
[23]
  PFA: -40
[22]
  PFA: -79

## OC(CCN1CCN(c2ccccc2)CC1)COc1ccc(Br)cc1 (configuration not stated)
[24]
  PFA: -56
[25]
  PFA: -49
[26]
  PFA: -20

## OC(CCN1CCN(c2ccccc2Cl)CC1)COc1ccccc1 (configuration not stated)
[27]
  PFA: -27

## CC(=O)c1ccc(N2CCN(CCC(O)COc3ccc(F)cc3)CC2)cc1 (configuration not stated)
[28]
  PFA: -38
[29]
  PFA: -87

## OC(CCN1CCN(c2ccc(Cl)cc2)CC1)COc1ccccc1 (configuration not stated)
[30]
  PFA: -43
[31]
  PFA: -65
